Reference: PMC12263870 (Scientific Reports, 2025)

How the values were obtained:
[1] = test system: BSA-glycation mediated methylglyoxal (MG); assay: Anti-glycation assay: BSA-glycation mediated methylglyoxal; assay type: biochemical, bovine; conditions: for IC50: read-out: BSA-glycation inhibition category by IC50 criteria, category in words; for BSA-glycation mediated MG % Inhibition at 500 µM: mean ± SD
Summary of the method: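 Fluorescence anti-glycation assay. BSA (10 mg/mL) was in 0.1 M phosphate buffer pH 7.4 with 0.02% NaN3, and 14 mM methylglyoxal was in phosphate buffer. Test compound in DMSO was preincubated with buffer and methylglyoxal at 37°C for 2 h. BSA was then added and the mix incubated at 37°C for 1 day. Fluorescence (ex 370/em 450 nm) was read against a no-inhibitor blank. Aminoguanidine hydrochloride was the positive control. Triplicate, two independent experiments, mean ± SD.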

[2] = target: T1, α-amylase (Sus scrofa, UniProt P00690); assay: Inhibitory kinetic analysis; assay type: biochemical, porcine
T1 sequence (P00690 16-511): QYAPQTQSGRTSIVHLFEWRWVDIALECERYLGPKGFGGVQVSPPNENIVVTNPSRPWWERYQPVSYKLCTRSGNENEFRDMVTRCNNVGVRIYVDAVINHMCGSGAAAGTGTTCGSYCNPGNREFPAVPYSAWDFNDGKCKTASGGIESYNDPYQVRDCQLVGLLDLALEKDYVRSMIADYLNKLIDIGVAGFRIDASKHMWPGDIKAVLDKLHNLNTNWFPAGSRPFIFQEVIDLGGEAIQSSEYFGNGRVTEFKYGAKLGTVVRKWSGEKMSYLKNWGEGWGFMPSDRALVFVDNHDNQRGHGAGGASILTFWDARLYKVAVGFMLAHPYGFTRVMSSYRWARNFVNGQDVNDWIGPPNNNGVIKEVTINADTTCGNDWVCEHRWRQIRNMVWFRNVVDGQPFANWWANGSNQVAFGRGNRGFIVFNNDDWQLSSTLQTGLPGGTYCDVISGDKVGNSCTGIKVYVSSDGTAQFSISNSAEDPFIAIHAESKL
Summary of the method: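 Porcine pancreatic α-amylase (type VI-B) in phosphate buffer pH 6.0 with 0.02% NaN3. Enzyme stock was 1 mg/mL and CNP-G3 stock 0.5 mM. Test compound and enzyme were preincubated at 37°C for 10 min, then CNP-G3 was added at varied concentrations for 30 min at 37°C, read at 405 nm. Three inhibitor concentrations were used. Inhibition type came from Lineweaver–Burk plots, Ki and Kis from secondary slope and intercept plots.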

Row | Structure (SMILES) | IC50 [1] | further results
1 | O=C1C[C@@H](c2ccc(O)cc2)Oc2c(Br)c(O)c(Br)c(O)c21 [Compound F11a, 6,8-Dibromonaringenin] | 10.1 to 100 µM | 
2 | O=c1cc(-c2ccc(O)c(O)c2)oc2c(Br)c(O)c(Br)c(O)c12 [Compound F3a, 6,8-Dibromoluteolin] | 10.1 to 100 µM | Ki [2]: 0.18 µM; Inhibition type, α-amylase ([2]; Lineweaver-Burk plot, CNP-G3): mixed-type
3 | O=C1C[C@@H](c2ccc(O)cc2)Oc2cc(O)cc(O)c21 [Compound F11, Naringenin] |  | BSA-glycation mediated MG % Inhibition at 500 µM [1]: 56.89%
4 | Cl.N=C(N)NN [Aminoguanidine hydrochloride, reference compound] |  | BSA-glycation mediated MG % Inhibition at 500 µM [1]: 79.66%

Now from value to compound, other results behind:

Row | IC50 [1] | Structure (SMILES) | further results
5 | 10.1 to 100 µM | O=c1c(O)c(-c2ccc(O)c(O)c2)oc2cc(O)cc(O)c12 [Compound F7, Quercetin] | 
6 | 100 to 200 µM | O=c1c(O)c(-c2ccc(O)cc2O)oc2cc(O)cc(O)c12 [Compound F6, Morin] | 
7 | 10.1 to 100 µM | O=c1cc(-c2ccc(O)c(O)c2)oc2cc(O)cc(O)c12 [Compound F3, Luteolin] | 
8 | 10.1 to 100 µM | O=c1cc(-c2ccc(O)cc2)oc2c(Br)c(O)c(Br)c(O)c12 [Compound F2a, 6,8-Dibromoapigenin] | 
